Holding throughout (assay type): biochemical
Assay [1] has as its target T1, human TPST-2 (Homo sapiens, UniProt O60704).
T1 sequence (O60704 25-377 limits assumed): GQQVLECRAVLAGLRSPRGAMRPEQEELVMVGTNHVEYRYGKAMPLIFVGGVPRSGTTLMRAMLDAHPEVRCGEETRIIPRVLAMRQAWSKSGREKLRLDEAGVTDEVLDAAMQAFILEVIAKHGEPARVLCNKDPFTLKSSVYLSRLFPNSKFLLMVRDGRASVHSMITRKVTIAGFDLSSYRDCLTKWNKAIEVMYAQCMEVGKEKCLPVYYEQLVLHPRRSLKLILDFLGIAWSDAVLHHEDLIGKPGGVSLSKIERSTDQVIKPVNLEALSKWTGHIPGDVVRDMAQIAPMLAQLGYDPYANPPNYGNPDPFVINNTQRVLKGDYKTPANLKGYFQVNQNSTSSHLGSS
Description: LC-MS initial-velocity kinetics, Reaction 1: sulfation of nonCCR8. The method in brief: (§1)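 Enzyme was soluble HPC4-epitope-tagged human TPST-2 (transferrin signal peptide), affinity-purified from stably transfected CHO-K1 cells. PAPS and peptide were varied as a matrix in 20 mM MOPS pH 7.5, 100 mM NaCl, 10% glycerol at 30 °C. Reactions started with 250–750 nM enzyme, ran 6–20 min, and were quenched with methanol (0.5 µM final internal standard). Product was read by RP-LC negative-ESI SIM against a calibration curve. Data were fit to the ping-pong equation; kcat/Km came from fitted constants.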

For assay [2], the target named is T1, human TPST-2. The assay is described as follows: LC-MS initial-velocity kinetics, Reaction 2: sulfation of sY15CCR8. In short, it runs like this: as §1
The target of assay [3] is T1, human TPST-2. The assay is described as follows: Product inhibition by PAP, Reaction 1. The method in brief: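 Initial rates of nonCCR8 sulfation by HPC4-purified soluble human TPST-2 were measured at fixed PAP levels. Buffer was 20 mM MOPS pH 7.5, 100 mM NaCl, 10% glycerol, 30 °C. Reactions were quenched with methanol containing internal standard, and product was quantified by LC-ESI-MS SIM. Data were fit by nonlinear regression to competitive or noncompetitive inhibition equations. Two or three independent experiments.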

Assay [4] deals with T1, human TPST-2. Description: Product inhibition by PAP, Reaction 2. The settings on record: pH 7.5, 30°C.
The target of assay [5] is T1, human TPST-2. Description: 35S-sulfation of factor IX by TPST-2. The settings on record: with (lane 1) or without (lane 2) TPST-2; 6 h at 37°C, pH 6.9; autoradiography.

For the molecule `Nc1ncnc2c1ncn2[C@@H]1O[C@H](COP(=O)(O)OS(=O)(=O)O)[C@@H](OP(=O)(O)O)[C@H]1O` [PAPS, 3′-phosphoadenosine 5′-phosphosulfate, reference compound], the “substrate preference by specificity constants, Reaction 1” value on human TPST-2 [1] (PAPS compared with nonCCR8) is on record as “preferred substrate over nonCCR8”. In addition, on human TPST-2 [1] (Reaction 1, for PAPS, calculated from Table 1 values), the “specificity constant kcat/Km for PAPS” value was 590 M⁻¹ s⁻¹. Also, the “specificity constant kcat/Km of PAPS” value at human TPST-2 [2] (Reaction 2, for PAPS, calculated from Table 1 values) was 280 M⁻¹ s⁻¹.
Regarding `Nc1ncnc2c1ncn2[C@@H]1O[C@H](COP(=O)(O)O)[C@@H](OP(=O)(O)O)[C@H]1O` [PAP], on human TPST-2 [3] (Reaction 1, with respect to PAPS and nonsulfated CCR8, data not shown), the “PAP inhibition patterns, Reaction 1, compared with Reaction 2” value was “The same PAP inhibition patterns were observed with respect to PAPS and nonsulfated CCR8 substrates”. For the same molecule, the “KI', product inhibition constant for PAP versus nonCCR8” value on human TPST-2 [3] (Reaction 1, pH 7.5, 30°C, mean of two or three independent experiments) stood at 1200 nM. For the same molecule, on human TPST-2 [4] (PAPS varied 5-25 µM, sY15CCR8 25 µM), the “PAP inhibition mode with respect to PAPS” value is recorded as “competitively”. Besides, the “PAP inhibition mode with respect to sY15CCR8” value at human TPST-2 [4] (sY15CCR8 varied 5-25 µM, PAPS 25 µM) is “noncompetitively”.
With VTDYYYPDI [nonCCR8], the “specificity constant kcat/Km” value at human TPST-2 [1] (Reaction 1, for nonCCR8, calculated from Table 1 values) is 270 M⁻¹ s⁻¹. Further, the “estimated Vmax” value on human TPST-2 [1] (Reaction 1, calculated from intercept replots, pH 7.5, 30°C) was 6.7 mU/mg protein. At human TPST-2 [1] (ratio to Km of sY15CCR8), the “Km of nonsulfated CCR8 peptide relative to monosulfated peptide” value is on record as “at least five”.
Take VTDsYYYPDI [sY15CCR8]: the “specificity constant kcat/Km of sY15CCR8” value on human TPST-2 [2] (Reaction 2, for sY15CCR8, calculated from Table 1 values) was 430 M⁻¹ s⁻¹. Further, the “estimated Vmax” value at human TPST-2 [2] (Reaction 2, from intercept replots, pH 7.5, 30°C) is 1.7 mU/mg protein. Moreover, the “substrate preference by specificity constants, Reaction 2” value on human TPST-2 [2] (sY15CCR8 compared with PAPS) is listed as “preferred than PAPS”. For the same molecule, the “substrate suitability by kcat/Km” value at human TPST-2 [2] (sY15CCR8 compared with nonCCR8) is recorded as “more suitable substrate than nonCCR8”.
In the case of “factor IX: recombinant human factor IX, BeneFIX, Wyeth Pharmaceuticals Inc.”, the “35S-sulfuryl group transfer to factor IX” value in the assay with human TPST-2 [5] was “occurred only in the presence TPST-2”.

Values taken from article PMC3088362 (Journal of the American Society for Mass Spectrometry, 2010).
